Screening data: PubChem BioAssay, several laboratories
GASC-1 inh = inhibitors of human GASC-1 (JMJD2C) demethylase; GST-JMJD2C(1-420) H3K9me3 demethylation, DELFIA europium; inhibition, % at 2.35 µM; actives 0.069% (n = 330,000); AID 2099;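 active = more than half of a compound's replicate wells show inhibition beyond 50%, single wells judged on their own value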;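 note: signal counts dimethyl H3K9 product captured on neutravidin plate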
Target sequence (Q9H3R0 1-420 limits assumed): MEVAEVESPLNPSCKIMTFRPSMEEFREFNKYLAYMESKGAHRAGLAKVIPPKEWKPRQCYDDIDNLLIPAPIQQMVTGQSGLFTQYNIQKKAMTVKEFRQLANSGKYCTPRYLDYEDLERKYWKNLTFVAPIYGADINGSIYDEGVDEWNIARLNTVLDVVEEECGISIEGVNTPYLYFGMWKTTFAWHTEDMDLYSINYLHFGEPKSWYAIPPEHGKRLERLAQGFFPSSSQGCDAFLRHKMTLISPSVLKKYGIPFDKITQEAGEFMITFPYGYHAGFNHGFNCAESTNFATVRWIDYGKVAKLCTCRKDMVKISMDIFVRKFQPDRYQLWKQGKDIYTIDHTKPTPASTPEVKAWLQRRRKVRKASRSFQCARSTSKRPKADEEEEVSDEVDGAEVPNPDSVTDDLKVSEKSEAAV
proKLK7 act = proKLK7 (human) activation, primary screen; P49862; purified proKLK7, EDANS-DABCYL substrate fluorescence; 100% is mature enzyme control, 0% vehicle; activation, % at 7 µM; actives 0.9% (n = 370,000);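 active = activation above the mean of all tested compounds plus 3 SD, computed per campaign excluding outliers beyond control limits, cut at about 13% in these data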
Target sequence (P49862 whole entry, looked up): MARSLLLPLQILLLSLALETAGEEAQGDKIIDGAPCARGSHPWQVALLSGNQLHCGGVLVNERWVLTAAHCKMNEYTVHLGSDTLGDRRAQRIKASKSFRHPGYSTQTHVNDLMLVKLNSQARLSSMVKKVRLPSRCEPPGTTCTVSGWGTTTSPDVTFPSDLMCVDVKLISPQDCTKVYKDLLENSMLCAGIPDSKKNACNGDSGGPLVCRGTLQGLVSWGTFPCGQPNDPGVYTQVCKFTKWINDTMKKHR
ADAM10 inh = inhibits human ADAM10; recombinant ADAM10, EDANS/DABCYL FRET peptide cleavage, 3 h; inhibition, % at 7 µM; actives 0.62% (n = 370,000); AID 720582;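 active = inhibition above a per-campaign cutoff equal to the mean of compounds falling between control-based bounds plus 3 SD, cut at about 20% in these data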
NR2E3 ag-1 = agonists of human NR2E3 nuclear receptor. actives 0.35% (n = 360,000). AID 602229. inhibition of corepressor binding, % at 3.98 µM. CHO-S Gal4-NCOR/VP16-NR2E3 two-hybrid, luciferase. Q9Y5X4;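 active = inhibition above the mean of all tested compounds plus 3 SD, cut at about 70% in these data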;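 note: higher means lower luciferase signal from less NR2E3 corepressor binding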
NR2E3 ag-2 = NR2E3 (human) agonism | AID 2300 | actives 0.12% (n = 320,000) | Q9Y5X4 | inhibition of corepressor binding, % at 4.78 µM | GST-NR2E3/biotin-RetCOR TR-FRET, 1536-well;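 active = percent inhibition above the cutoff of mean plus 3 SD of all tested compounds, set per screening campaign, cut at about 20% in these data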
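Material: NR2E3–RetCOR corepressor complex / Incubation: Compound–protein incubation for 5 h at 4 °C / Dosing: compound at 4.8 µM, single dose / Detection: time-resolved FRET / Benchmarks: high control biotin, low control 0.6% DMSO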
ADAM17 inh = inhibits human ADAM17 | recombinant ADAM17, EDANS/DABCYL FRET peptide cleavage | actives 0.83% (n = 370,000) | AID 720648 | inhibition, % at 6.95 µM | P78536;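 active = inhibition above the mean of compounds lying between control limits plus 3 SD, set per campaign, cut at about 8.5% in these data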
NR2E3 ag confirm = confirmation of human NR2E3 agonists. shares compounds with NR2E3 ag-1. AID 624378. actives 51% (n = 2,300). CHO-S mammalian two-hybrid NR2E3-NCOR, luciferase luminescence. inhibition, % at 3.98 µM;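 active = average inhibition above a cutoff equal to the mean inhibition of all tested compounds plus one SD, cut at about 70% in these data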
GAL4-VP16 luc = counter-screen for NR2E3 agonists: GAL4-VP16 reporter inhibitors. shares compounds with NR2E3 ag-1. CHO-S GAL4-VP16 luciferase reporter, luminescence. inhibition, % at 3.98 µM. actives 29% (n = 2,300). AID 624379;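 active = mean inhibition above a cutoff equal to the average over all tested compounds plus one standard deviation, cut at about 70% in these data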;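 note: luciferase from a UAS reporter driven by GAL4-VP16 transactivation; higher means less reporter light so more repression of VP16 activity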
Large screens that a line does not name were inactive (follow-up assays come after a bar, where shown). In the library only some 2.5% were active in any assay of this set; here they are far more common.

O=C(C1=C(O)C(=O)N(CCN2CCOCC2)C1c1ccco1)c1cc2ccccc2o1 (stereo unspecified)	none
CCC(=O)N1CCc2cc(S(=O)(=O)Nc3ccc4c(c3)OCCO4)ccc21	none | NR2E3 ag confirm 89 | GAL4-VP16 luc 78
Cc1ccc(Cl)cc1NS(=O)(=O)c1ccc(-n2cccn2)cc1	none
O=C(CCNC(=O)c1ccc(Cl)cc1)Nc1c(F)c(F)cc(F)c1F	none
CC(C)Cc1ccc(C(C)C(=O)Nc2cccnc2)cc1 (stereo unspecified)	none | NR2E3 ag confirm 89 | GAL4-VP16 luc 76
Cc1cc(=O)oc2cc3c(cc12)OCCO3	GASC-1 inh inconclusive
COc1ccc(/C=C2\SC(=N)N(c3nccs3)C2=O)cc1OC	NR2E3 ag-1 74 | NR2E3 ag confirm inactive | GAL4-VP16 luc inactive
Oc1ccc(C2=NNC(=NCc3ccc4c(c3)OCO4)SC2)c(O)c1	none
Cc1cc(C)cc(NC(=O)c2ccc([N+](=O)[O-])o2)c1	NR2E3 ag-1 84 (no result: NR2E3 ag-2) | NR2E3 ag confirm inactive | GAL4-VP16 luc inactive
CC1CCN(c2ccc(S(=O)(=O)N3CCC(C)CC3)cc2N)CC1	NR2E3 ag-1 100 | NR2E3 ag confirm 87 | GAL4-VP16 luc 72
COc1ccccc1NC(=O)CCNS(=O)(=O)c1ccc2c(c1)CCN2C(C)=O	none
C=CC[C@H]1C=C[C@@H](C(C(=O)OC)C(=O)OC)CN1C(C)=O	none (no result: GASC-1 inh, NR2E3 ag-2)
CCN(CC)c1ccc(NC(=O)c2c(C)noc2C)cc1	none
CC(NC(=O)c1ccco1)C(=O)N1CCN(c2cccc(Cl)c2)CC1 (stereo unspecified)	none
COc1cc2ncnc(NCc3ccccc3)c2cc1OC	none
O=c1cc(NC2CCCCCC2)[nH]c(=O)[nH]1	GASC-1 inh 54
CCO[C@@H]1OC(C(=O)Nc2ccccc2)=C[C@H](c2ccc(C(F)(F)F)cc2)[C@H]1CCCO	none
COc1ccc(-c2noc(-c3ccccc3C(=O)Nc3cccnc3)n2)cc1	none
O=C(Nc1nc(-c2ccccn2)cs1)Nc1ccc(F)cc1F	NR2E3 ag-1 70 | NR2E3 ag confirm inactive | GAL4-VP16 luc inactive
CCO[C@@H]1OC(C(=O)NC2CC2)=C[C@H](c2c[nH]c3ccccc23)[C@H]1CCCO	GASC-1 inh 52
CCCCC1=CC2=C(c3ccco3)C(=O)C(C)(OC(=O)c3ccc(OC)cc3)C(=O)C2=CN1Cc1ccccc1 (stereo unspecified)	none
COc1ccc(CNC(=O)c2cccc3c(-c4cnn(C)c4)coc23)cc1OC	none (no result: GASC-1 inh, NR2E3 ag-2) | NR2E3 ag confirm inactive | GAL4-VP16 luc inactive
COC(=O)C1CN(Cc2ccccc2)CCS(=O)(=O)N1Cc1ccc(F)cc1 (stereo unspecified)	none (no result: GASC-1 inh, NR2E3 ag-1, NR2E3 ag-2)
CC(O)CC(=O)OC[C@]12CC[C@H]3[C@@](C)(CC[C@H]4C(C)(C)CCC[C@]34C)[C@@H]1CC(C1=CC(=O)OC1O)O2 (stereo partly specified)	none (no result: GASC-1 inh, NR2E3 ag-2) | NR2E3 ag confirm inactive | GAL4-VP16 luc inactive
O[C@@H]1[C@@H](O)C=C2CCN3Cc4cc5c(cc4[C@H]1C23)OCO5 (stereo partly specified)	NR2E3 ag-1 89 (no result: GASC-1 inh) | NR2E3 ag confirm 92 | GAL4-VP16 luc 85
CCOC(=O)Cc1nnc2c(Nc3ccccc3F)nc3nonc3n12	NR2E3 ag-1 71 | NR2E3 ag confirm 74 | GAL4-VP16 luc inactive
COc1cc(/C=N/NC(=O)c2[nH]nc3c2CCc2ccccc2-3)ccc1O	none | NR2E3 ag confirm inactive | GAL4-VP16 luc inactive
COc1ccc(NS(=O)(=O)c2ccc(-c3coc(C)n3)cc2)cc1	none
O=C(NCc1n[nH]c(=S)n1-c1ccc(Cl)c(Cl)c1)c1ccc(S(=O)(=O)N2CCCCC2)cc1	none
C=CCNC(=O)NC[C@@]1(C(=O)OC)CC(=O)N(C)[C@@H]1c1ccccc1	none (no result: GASC-1 inh, NR2E3 ag-1, NR2E3 ag-2)
CCOc1ccc(-c2nc(CSCC(=O)N3CCN(c4cccc(OC)c4)CC3)c(C)o2)cc1	none | NR2E3 ag confirm 78 | GAL4-VP16 luc inactive
COc1ccc2oc(C(=O)NCc3cc(OC)c(OC)cc3OC)c(C)c2c1	NR2E3 ag-1 75 | NR2E3 ag confirm inactive | GAL4-VP16 luc inactive
CC(C)C(NC(=O)Cc1ccccc1)C(=O)N1CCN(c2cccc(Cl)c2)CC1 (stereo unspecified)	none | NR2E3 ag confirm inactive | GAL4-VP16 luc inactive
COc1ccccc1N(Cc1ccccc1)S(=O)(=O)c1cccc(C(=O)Nc2ncccc2C)c1	none
Cc1ccc(NC(=O)c2sc3ncn(CC(=O)N4CCN(c5ccccn5)CC4)c(=O)c3c2C)cc1F	NR2E3 ag-1 76 | NR2E3 ag confirm inactive | GAL4-VP16 luc inactive
O=C(Nc1ccc(Br)c2ccccc12)c1ccc2ccccc2c1O	NR2E3 ag-1 107, NR2E3 ag-2 38 | NR2E3 ag confirm 99 | GAL4-VP16 luc 79
CCc1c(C(=O)N/N=C/c2sccc2C)nnn1-c1nonc1N	none
Cc1cc(NC(=O)C(=O)NCCN2CCN(C(=O)c3cccs3)CC2)ccc1Br	none
CCc1[nH]nc(C(=O)NC2CCCc3c2cnn3-c2cc(C)cc(C)c2)c1C (stereo unspecified)	none | NR2E3 ag confirm inactive | GAL4-VP16 luc inactive
Cc1cc(N2CCN(CC(C)(C)O)C[C@@H]2C)ccc1N1CCN(Cc2ccccc2)[C@H](C)C1	none (no result: GASC-1 inh, NR2E3 ag-1, NR2E3 ag-2)
Cc1cc(C(=O)CSc2ccc(F)cc2)cc(C)c1OC(=S)N(C)C	none | NR2E3 ag confirm inactive | GAL4-VP16 luc inactive
C/C(CC(=O)Nc1cc(C)ccn1)=N\NC(=O)COc1cccc(C)c1	none (no result: proKLK7 act, ADAM10 inh, NR2E3 ag-1, NR2E3 ag-2, ADAM17 inh)
CC(C)COc1ccc(S(=O)(=O)NNC(=O)c2cc3ccccc3o2)cc1	NR2E3 ag-1 75 | NR2E3 ag confirm 76 | GAL4-VP16 luc inactive
C/C=C(/C)C(=O)OC1CC(C)(C)C[C@H]2C3=CC[C@@H]4[C@@]5(C)CCC(O[C@@H]6O[C@@H](C(=O)O)[C@@H](O)C(O[C@@H]7OC[C@H](O)[C@@H](O)[C@@H]7O[C@@H]7OC(CO)C(O)[C@@H](O)[C@@H]7O)C6O[C@@H]6OC(CO)C(O)C(O)C6O)[C@@](C)(CO)[C@@H]5CC[C@]4(C)[C@]3(C)CC(O)[C@@]12CO (stereo partly specified)	none (no result: proKLK7 act, ADAM10 inh, NR2E3 ag-2, ADAM17 inh) | NR2E3 ag confirm inactive | GAL4-VP16 luc inactive
